The source of these data is ChEMBL document CHEMBL1777715, “Orally active aminopyridines as inhibitors of tetrameric fructose-1,6-bisphosphatase” (Bioorg Med Chem Lett, 2011).

The structures appear in SMILES notation. ≈ marks a conversion by molar mass, not a printed value.

Data set [1] can be described thus: Metabolic stability in human microsomes. Format: ADME, Microsome.
Data set [2] in a line: Metabolic stability in mouse microsomes. Format: ADME, Microsome.
Data set [3] in a line: Solubility of the compound. The data set is classed as physicochemical.
In data set [4] the test system is Mus musculus. The experiment in a line: Antidiabetic activity in db/db C57BLKS mouse assessed as reduction of plasma glucose level at 200 mg/kg, po administered 4 hrs after food removal measured after 6 hrs postdose relative to control. Format: functional. Set-up: scale not given: the % may be the effect or the level left. In a few lines:
(§1)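 Fifteen-week-old male C57BLKS db/db mice were kept under controlled feeding and block-randomized on baseline blood glucose and body weight. They received a single oral dose at 4 mL/kg in 0.5% Tween 80 / 0.5% hydroxyethylcellulose 4 h after morning food removal. Blood glucose was read from tail-tip blood with a handheld meter at 0, +2, +4 and +6 h. Data are mean ± SEM; percent change is versus vehicle.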

The subject of data set [5] is Mus musculus. The experiment in a line: Antidiabetic activity in db/db C57BLKS mouse assessed as increase of liver glycogen level at 200 mg/kg, po administered 4 hrs after food removal measured after 6 hrs postdose relative to control. The data set is classed as functional. In a few lines:
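Male db/db mice on C57BLKS background, 15 weeks old, kept under controlled feeding and block-randomized on blood glucose and body weight. Dosed orally 4 h after morning food removal at 4 mL/kg in vehicle (0.5% Tween 80, 0.5% hydroxyethylcellulose). Liver glycogen was taken 6 h post-dose and compared with vehicle-treated mice.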

In data set [6] the test system is Mus musculus. The experiment in a line: Antidiabetic activity in db/db C57BLKS mouse assessed as reduction of plasma glucose level at 200 mg/kg, po administered 4 hrs after food removal measured after 2 hrs postdose (Rbv = 22.73 +/- 0.73 mM). Format: functional. The method, boiled down:
as §1

Data set [7] has as its system Mus musculus. The data set can be described thus: Antidiabetic activity in db/db C57BLKS mouse assessed as reduction of plasma glucose level at 200 mg/kg, po administered 4 hrs after food removal measured after 4 hrs postdose (Rbv = 26.58 +/- 1.09 mM). The data set is classed as functional. The method, boiled down:
as §1

In data set [8] the test system is Mus musculus. The data set can be described thus: Antidiabetic activity in db/db C57BLKS mouse assessed as reduction of plasma glucose level at 200 mg/kg, po administered 4 hrs after food removal measured after 6 hrs postdose (Rbv = 23.84 +/- 0.98 mM). The data set is classed as functional. In a few lines:
as §1

For data set [9], the system named is Mus musculus. The experiment in a line: Hepatotoxicity in db/db C57BLKS mouse assessed as changes in normal appearance at 200 mg/kg, po. To be noted: in vivo. The data set is classed as toxicity, organism-based. Also on record: dose 200 mg/kg, route oral. The method, boiled down:
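After a single oral dose in 15-week-old male db/db (C57BLKS) mice, livers were inspected for colour and hypertrophy, and liver weight was compared with vehicle-treated mice.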

The target of data set [10] is T1, Fructose-1,6-bisphosphatase 1 (Mus musculus, UniProt Q9QXD6).
T1 sequence (Q9QXD6 whole entry): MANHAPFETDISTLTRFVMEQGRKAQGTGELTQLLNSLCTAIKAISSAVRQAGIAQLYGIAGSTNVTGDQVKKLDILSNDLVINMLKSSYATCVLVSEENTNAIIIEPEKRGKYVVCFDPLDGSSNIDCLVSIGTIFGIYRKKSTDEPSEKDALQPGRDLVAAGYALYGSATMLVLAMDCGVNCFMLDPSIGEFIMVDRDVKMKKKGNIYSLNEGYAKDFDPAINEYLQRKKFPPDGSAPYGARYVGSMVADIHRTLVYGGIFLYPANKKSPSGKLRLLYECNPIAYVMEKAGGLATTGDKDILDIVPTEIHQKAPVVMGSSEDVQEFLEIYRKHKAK
The data set can be described thus: Inhibition of mouse liver fructose-1,6-bisphosphatase.

A further data set deals with Hepatocyte. The experiment in a line: Reduction of glucose production in mouse hepatocytes after 6 hrs by glucose oxidase assay. The data set is classed as functional, cell-based. In a few lines:
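Primary mouse hepatocytes (25,000 cells/well) were grown 24 h at 37 °C in DMEM with 10% FBS. They were then starved 24 h in glucose-free RPMI with 1% FBS to deplete glycogen and washed with PBS. Cells were exposed to inhibitor for 6 h at 37 °C in PBS with 0.1% BSA, 20 mM lactate and 2 mM pyruvate. Glucose released into the supernatant was measured by glucose oxidase (Amplex Red).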

Consider `CC(=O)OCCc1sc(S(=O)(=O)NC(=O)Nc2cc(C(F)(F)F)c(F)c(N)n2)cc1C`, for which the Stability result in data set [1] and in [2] was “Unstable” throughout. Further, in [3], the solubility worked out at 160 µg/mL (≈ 330 µM). The Activity in the data set with Mus musculus [4] was 16%; in the data set on Mus musculus [5], 21%; in the data set on Mus musculus [6], 27.59 mM; with Mus musculus [7], 23.31 mM; with Mus musculus [8] it was 20.09 mM; with Mus musculus [9] it was “Non-toxic”. Besides, in [10], the IC50 is 3.5 µM. The same compound gave an EC50 in the data set with Hepatocyte of 2.7 µM.
